Results taken from ChEMBL document CHEMBL1134691, “3-Phenyl-5-acyloxymethyl-2H,5H-furan-2-ones: synthesis and biological activity of a novel group of potential antifungal drugs” (2001).
Converted amounts (≈) assume the structure as drawn.

Tests used:
Type in all cases: functional
Pichia kudriavzevii [1] = assay: Inhibition of Candida krusei E28 growth for 48 hours in vitro.
Summary of the method: (§1)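 NCCLS M27-A broth microdilution in RPMI 1640 with L-glutamine and 0.165 M MOPS, pH 7.0. Isolates kept on Sabouraud dextrose agar. Inoculum 5 × 10^3 cfu/mL final. Compounds were diluted in DMSO (≤2% final) and tested in 2-fold dilutions of 1000–0.24 µmol/L. Incubation at 35 °C, OD540 read at 24 and 48 h. MIC = 80% growth inhibition versus control; assays run twice in duplicate.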

Candida tropicalis = assay: Inhibition of Candida tropicalis 156 growth for 48 hours in vitro.; summary of the method: as §1
Clavispora lusitaniae [2] = assay: Inhibition of Candida lusitaniae 2446/I growth for 48 hours in vitro.; conditions: Clavispora lusitaniae, 48 h; read-out: MIC; summary of the method: as §1
Candida albicans [3] = assay: Inhibition of Candida albicans ATCC 44859 growth for 24 hours in vitro.; conditions: Candida albicans, ATCC 44859, 24 h; read-out: MIC; summary of the method: as §1
Candida parapsilosis [4] = assay: Inhibition of Candida parapsilosis ATCC 22019 growth for 24 hours in vitro.; conditions: Lodderomyces parapsilosis, ATCC 22019, 24 h; read-out: MIC; summary of the method: as §1
Lichtheimia corymbifera [5] = assay: In vitro inhibition of Absidia corymbifera 272 growth for 24 hours.
Summary of the method: (§2)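 Filamentous isolates tested by microdilution per NCCLS M27-A in RPMI 1640 plus L-glutamine, buffered with 0.165 M MOPS to pH 7.0. Final inoculum 5 × 10^3 cfu/mL. Compounds in DMSO (final ≤2%), 2-fold series over 1000–0.24 µmol/L. Plates held at 35 °C and read visually after 24 and 48 h. MIC taken as 80% inhibition of control growth; determined twice in duplicate.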

Candida albicans [6] = assay: Inhibition of Candida albicans ATCC 90028 for 48 hours in vitro.; conditions: Candida albicans, ATCC 90028, 48 h; read-out: MIC; summary of the method: as §1
Lichtheimia corymbifera [7] = assay: In vitro inhibition of Absidia corymbifera 272 growth for 48 hours.; conditions: Lichtheimia corymbifera, 48 h; read-out: MIC; summary of the method: as §2
Aspergillus fumigatus = assay: Inhibition of Aspergillus fumigatus 231 growth for 48 hours in vitro.; conditions: Aspergillus fumigatus, 48 h; read-out: MIC; summary of the method: as §2
Clavispora lusitaniae [8] = assay: Inhibition of Candida lusitaniae 2446/I growth for 24 hours in vitro.; conditions: Clavispora lusitaniae, 24 h; read-out: MIC; summary of the method: as §1
Pichia kudriavzevii [9] = assay: Inhibition of Candida krusei ATCC 6258 growth for 24 hours in vitro.; summary of the method: as §1
Candida parapsilosis [10] = assay: Inhibition of Candida parapsilosis ATCC 22019 growth for 48 hours in vitro.; conditions: Lodderomyces parapsilosis, ATCC 22019, 48 h; read-out: MIC; summary of the method: as §1
Pichia kudriavzevii [11] = assay: Inhibition of Candida krusei E28 growth for 24 hours in vitro.; conditions: Pichia kudriavzevii, 24 h; read-out: MIC; summary of the method: as §1
Pichia kudriavzevii [12] = assay: Inhibition of Candida krusei ATCC 6258 growth for 48 hours in vitro.; summary of the method: as §1
Candida albicans [13] = assay: Inhibition of Candida albicans ATCC 44859 growth for 48 hours in vitro.; conditions: Candida albicans, ATCC 44859, 48 h; read-out: MIC; summary of the method: as §1
Candida albicans [14] = assay: Inhibition of Candida albicans ATCC 90028 for 24 hours in vitro.; conditions: Candida albicans, ATCC 90028, 24 h; read-out: MIC; summary of the method: as §1
Nakaseomyces glabratus [15] = assay: Inhibition of Candida glabrata 20/I growth for 48 hours in vitro.; summary of the method: as §1
Nakaseomyces glabratus [16] = assay: Inhibition of Candida glabrata 20/I growth for 24 hours in vitro.; summary of the method: as §1
[17] = Pichia kudriavzevii, 48 h, read-out: MIC
[18] = Lichtheimia corymbifera, 24 h, read-out: MIC
[19] = Pichia kudriavzevii, ATCC 6258, 24 h, read-out: MIC
[20] = Pichia kudriavzevii, ATCC 6258, 48 h, read-out: MIC

| SMILES | MIC (Clavispora lusitaniae [2]) [µM] | MIC (Candida albicans [3]) [µM] | MIC (Candida parapsilosis [4]) [µM] | MIC (Candida albicans [6]) [µM] | MIC (Lichtheimia corymbifera [7]) [µM] | MIC (Aspergillus fumigatus) [µM] | MIC (Clavispora lusitaniae [8]) [µM] | MIC (Candida parapsilosis [10]) [µM] | MIC (Pichia kudriavzevii [11]) [µM] | MIC (Candida albicans [13]) [µM] | MIC (Candida albicans [14]) [µM] | MIC (Pichia kudriavzevii [1]; [17]) [µM] | MIC (Lichtheimia corymbifera [5]; [18]) [µM] | MIC (Pichia kudriavzevii [9]; [19]) [µM] | MIC (Pichia kudriavzevii [12]; [20]) [µM] | other results |
| --- | --- | --- | --- | --- | --- | --- | --- | --- | --- | --- | --- | --- | --- | --- | --- | --- |
| CC(C)(C)C(=O)OCC1C=C(c2ccc(Cl)c(Cl)c2)C(=O)O1 (stereo in doubt; (-)2c) | 7.81 (≈ 2.68 µg/mL) | 1.95 (≈ 0.669 µg/mL) | 7.81 (≈ 2.68 µg/mL) | 7.81 (≈ 2.68 µg/mL) | 62.5 (≈ 21.5 µg/mL) | 7.81 (≈ 2.68 µg/mL) | 3.91 (≈ 1.34 µg/mL) | 15.6 (≈ 5.36 µg/mL) | 7.81 (≈ 2.68 µg/mL) | 3.91 (≈ 1.34 µg/mL) | 3.91 (≈ 1.34 µg/mL) | – | – | – | – | MIC (Pichia kudriavzevii [1]): 5.36 uM l-1; MIC (Candida tropicalis): 5.36 uM l-1; MIC (Lichtheimia corymbifera [5]): 5.36 uM l-1; MIC (Pichia kudriavzevii [9]): 2.68 uM l-1; MIC (Pichia kudriavzevii [12]): 10.73 uM l-1 |
| C[C@@H]1[C@H](O)[C@@H](C)/C=C/C=C/C=C/C=C/C=C/C=C/C=C/[C@H](O[C@@H]2O[C@H](C)[C@@H](O)[C@H](N)[C@@H]2O)C[C@@H]2O[C@](O)(C[C@@H](O)C[C@@H](O)[C@H](O)CC[C@@H](O)C[C@@H](O)CC(=O)O[C@H]1C)C[C@H](O)[C@H]2C(=O)O [AMPHOTERICIN B] | 2.16 (≈ 2 µg/mL) | 1.08 (≈ 0.998 µg/mL) | 2.16 (≈ 2 µg/mL) | 2.16 (≈ 2 µg/mL) | 2.16 (≈ 2 µg/mL) | 0.54 (≈ 0.499 µg/mL) | 2.16 (≈ 2 µg/mL) | 2.16 (≈ 2 µg/mL) | 2.16 (≈ 2 µg/mL) | 1.08 (≈ 0.998 µg/mL) | 2.16 (≈ 2 µg/mL) | 4.33 (≈ 4 µg/mL) | 2.16 (≈ 2 µg/mL) | 2.16 (≈ 2 µg/mL) | 4.33 (≈ 4 µg/mL) | MIC (Nakaseomyces glabratus [15]): 2 µg/mL (≈ 2.16 µM); MIC (Nakaseomyces glabratus [16]): 2 µg/mL (≈ 2.16 µM) |
| CC(=O)N1CCN(c2ccc(OCC3COC(Cn4ccnc4)(c4ccc(Cl)cc4Cl)O3)cc2)CC1 (stereo not drawn) [KETOCONAZOLE] | 0.11 (≈ 0.0585 µg/mL) | 0.11 (≈ 0.0585 µg/mL) | 0.11 (≈ 0.0585 µg/mL) | < 0.056 | 31.2 (≈ 16.6 µg/mL) | 15.6 (≈ 8.31 µg/mL) | 0.056 (≈ 0.0298 µg/mL) | 0.11 (≈ 0.0585 µg/mL) | 3.91 (≈ 2.08 µg/mL) | 0.11 (≈ 0.0585 µg/mL) | < 0.056 | 3.91 (≈ 2.08 µg/mL) | 31.2 (≈ 16.6 µg/mL) | 1.96 (≈ 1.04 µg/mL) | 1.96 (≈ 1.04 µg/mL) | – |
